The species named for assay [1] is Rattus norvegicus. Kind of assay: Activation of ATP-sensitive potassium channel in Wistar rat pancreatic beta islets assessed as glucose-induced residual insulin secretion at 50 uM relative to control.
For assay [2], the species on record is Rattus norvegicus. In words: Activation of ATP-sensitive potassium channel in potassium-depolarized Wistar rat aortic rings assessed as myorelaxant activity against KCl-induced contraction. Type of assay: tissue-based. The note with it: Aorta. In short, it runs like this:
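Aorta rings were taken from fed Wistar rats (180–220 g) and contracted with KCl 30 mM. Dose–response curves were run against the plateau phase.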

Assay [3] is filed under the species Rattus norvegicus. In words: Activation of ATP-sensitive potassium channel in Wistar rat pancreatic beta islets assessed as glucose-induced residual insulin secretion at 10 uM relative to control.
The subject of assay [4] is Aorta. In words: Ratio of IC50 for inhibition of glucose-induced insulin secretion in Wistar rat pancreatic beta islets to ED50 for myorelaxant activity in Wistar rat aortic rings. Type of assay: functional.
The nature of assay [5]: Activation of ATP-sensitive potassium channel in Wistar rat pancreatic beta islets assessed as inhibition of glucose-induced insulin secretion.

The values below come from ChEMBL document CHEMBL1150392, “Synthesis and activity on rat aorta rings and rat pancreatic beta-cells of ring-opened analogues of benzopyran-type potassium channel activators” (Bioorg Med Chem, 2008).

Structures are written as SMILES.

`COc1ccccc1CNC(=O)c1cccs1`: the Activity in assay [1] is 83.3%. Moreover, the ED50 in assay [2] was above 30 µM.
On the same counts, the results for `COc1ccccc1CNC(=O)NS(=O)(=O)c1ccc(Cl)cc1` are 113% and above 30 µM.
`CC1=Nc2ccc(Cl)cc2S(=O)(=O)N1` [DIAZOXIDE]: the Activity in assay [1] turned out to be 27.9%; in assay [3] it was 71.7%. In addition, in assay [4], the Ratio was 1. Besides, the IC50 (usually the concentration that inhibits the measured activity by half) in assay [5] worked out at 19.7 µM. Further, the ED50 in assay [2] was found to be 23.8 µM.
Regarding `CC(N/C(=N\C#N)Nc1ccncc1)C(C)(C)C` (configuration not stated), in assay [3], the Activity is 96%. Further, in assay [2], the ED50 was determined as 0.35 µM.
With `CC1(C)Oc2ccc(C#N)cc2C(N2CCCC2=O)C1O` (configuration not stated) [CROMAKALIM], the Activity was found to be 77.2% in assay [1] and 94.7% in assay [3]. Also, the Ratio in assay [4] was above 769. Also, the ED50 in assay [2] came out at 0.13 µM.
For `COc1ccccc1CNC(=O)c1ccc([N+](=O)[O-])cc1`, the Activity in assay [1] came out at 86.6%. Also, the ED50 in assay [2] is above 30 µM.
